From PubChem
An excerpt weighted towards active compounds, which were near 2.5% of everything screened.
MC4R antagonist = antagonists of human melanocortin 4 receptor (MC4R). MC4R-expressing cells, MTII-stimulated cAMP, LANCE TR-FRET. 360,000 tested, 0.48% active. AID 540295. inhibition, % at 6.5 µM;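 active = inhibition above its plate's cutoff, the mean of tested wells on that plate plus 3 SD, cut at about 29% in these data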;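 also: 0% = Melanotan II alone and 100% = Melanotan II plus saturating MCL0020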
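System: U2OS-MC4R stable cell line; Technique: Eu-cAMP/anti-cAMP TR-FRET, emission 671 nm; Repeats: single well per compound; Also added: Melanotan II; Dosing: one concentration, 6.5 µM nominal; Schedule: 30-min compound, 1-h challenge, 1-h detection, room temperature.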
Rev-erbA mod = modulates human Rev-erb alpha binding to DNA; P20393; Rev-erbα–FITC-DNA binding, fluorescence polarization, 90 min; activity, % at 10 µM; 370,000 tested, 0.79% active;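 active = activity above about 14%, limit read from the data; passing the limit was not always enough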;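 also: 0% = DMSO wells with 35 nM protein and 100% = DMSO wells with 750 nM protein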
Target sequence (P20393 whole entry, looked up): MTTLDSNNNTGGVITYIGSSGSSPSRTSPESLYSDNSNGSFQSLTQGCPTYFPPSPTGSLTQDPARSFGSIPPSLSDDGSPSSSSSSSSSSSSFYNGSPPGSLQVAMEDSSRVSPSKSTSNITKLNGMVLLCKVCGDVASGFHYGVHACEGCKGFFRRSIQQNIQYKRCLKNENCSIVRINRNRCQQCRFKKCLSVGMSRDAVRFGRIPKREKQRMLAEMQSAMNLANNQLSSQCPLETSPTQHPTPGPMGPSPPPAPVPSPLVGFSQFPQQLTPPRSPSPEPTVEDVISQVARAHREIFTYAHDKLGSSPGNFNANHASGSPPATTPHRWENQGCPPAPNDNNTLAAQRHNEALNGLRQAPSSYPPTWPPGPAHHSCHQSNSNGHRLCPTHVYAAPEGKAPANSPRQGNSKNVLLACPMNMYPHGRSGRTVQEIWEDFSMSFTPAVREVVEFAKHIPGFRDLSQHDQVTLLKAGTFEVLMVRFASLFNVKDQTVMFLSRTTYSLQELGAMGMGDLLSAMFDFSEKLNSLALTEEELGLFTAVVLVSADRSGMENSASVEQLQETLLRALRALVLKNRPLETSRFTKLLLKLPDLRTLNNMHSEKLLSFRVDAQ
PG9 Ab binder = binds the HIV-1 gp120 antibody PG9; inhibition, % at 6.7 µM; TR-FRET gp120-PG9 antibody binding; 360,000 tested, 0.43% active; in the data active = inhibition above about 8.5%
MC4R ag barr = activates human MC4R beta-arrestin recruitment; U2OS MC4R beta-arrestin complementation, luminescence; percent of melanotan II response, DMSO zero; activation, % at 8.9 µM; 360,000 tested, 0.98% active; AID 540308;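 active = activation above a per-plate cutoff, the mean activation of sample wells on that plate plus 3 SD, cut at about 8% in these data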
NTR1 ag = activates human neurotensin receptor 1; P30989; NTR1-U2OS beta-arrestin-GFP spot imaging, agonist mode; activation, % at 20 µM; 330,000 tested, 0.17% active; AID 493036;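 active = activation at or above 40% of the spot to cytoplasm intensity ratio, with at least 20 cells analyzed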;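 also: 0% = DMSO without peptide and 100% = 100 nM NTR1 peptide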
MC4R barr conf = human MC4R beta-arrestin agonism confirmation; 2,400 tested, 31% active; activation, % at 8.9 µM; U2OS MC4R beta-arrestin recruitment, luminescence; scaled DMSO 0%, Melanotan II 100%; shares compounds with MC4R ag barr;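 active = mean activation across replicates above the hit cutoff set in the earlier primary screen, cut at about 8% in these data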
MOR-DOR barr ag = activates mu-delta opioid heterodimer, MC4R agonist counter-screen; 2,400 tested, 5.8% active; shares compounds with MC4R ag barr; U2OS PathHunter beta-arrestin, beta-gal luminescence; percent of deltorphin B response, DMSO zero; activation, % at 9.2 µM;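 active = mean activation across replicates exceeds the hit threshold derived in the earlier primary screen, cut at about 18% in these data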;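 also: 100% = deltorphin B at 0.9 µM final and 0% = DMSO alone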
PG9 bind confirm = confirmation of small molecules binding HIV-1 gp120 antibody PG9 | 1,500 tested, 90% active | shares compounds with PG9 Ab binder | inhibition, % at 6.7 µM | TR-FRET PG9 antibody binding, biochemical; in the data active = inhibition above about 9%
PGV04 Ab binding = counter-screen for PG9 binders: binding control antibody PGV04. 1,500 tested, 95% active. shares compounds with PG9 Ab binder. AID 651604. inhibition, % at 6.7 µM. TR-FRET PGV04 antibody-gp120 binding, biochemical; in the data active = inhibition above about 9.5%
NR1D1 mod conf = confirmation of modulators of human Rev-erb alpha DNA binding. shares compounds with Rev-erbA mod. Rev-erb alpha FITC-DNA binding, fluorescence polarization, 90 min. activation, % at 25 µM. 3,000 tested, 61% active. AID 1259319;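 active = activation at or above a set limit, or at least 3 SD above the negative control mean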;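 also: 0% = 35 nM protein with DMSO and 100% = 750 nM protein high control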
RORg DNA counter = RORgamma DNA-binding activity, dose-response counter-screen | IC50, µM | purified RORgamma protein-FITC-DNA binding, fluorescence polarization | 910 tested, 8% active | shares compounds with Rev-erbA mod;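 active = Compounds whose fitted half-maximal concentration for disrupting protein-DNA binding is below 10 micromolar; the record names Rev-erb in its text, so the target is in doubt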
* = called active by the depositor; i = inactive; nt = not tested or not shown.

SMILES	MC4R antagonist	Rev-erbA mod	PG9 Ab binder	MC4R ag barr	NTR1 ag	NR1D1 mod conf	others
O=P(NC(c1ccccc1)c1ccccc1)(Oc1ccccc1)Oc1ccccc1	1.1	4.9	0.0	11.3*	3.6	nt	MC4R barr conf=-0.4;MOR-DOR barr ag=8.4
CCCCCCn1c(O)c(C=Nc2ccccc2N2CCOCC2)c(=O)[nH]c1=S	-0.1	53.5*	-2.4	1.3	26.1	4.9
COC(=O)C1=C(c2ccc(F)cc2F)C[C@@H]2CC[C@H]1N2C(=O)NCCO	11.2	-2.4	0.2	-1.6	0.5	nt
CCCCCn1c(=O)c(C(=O)Nc2ccccc2S(N)(=O)=O)c(O)c2ccccc21	-4.6	42.9*	69.2*	2.6	4.5	17.8	PG9 bind confirm=79.2*;PGV04 Ab binding=83.2*
COC1CC2C=C(C)C=CC=CC(=O)NC(c3ccccc3)CC=CCCC(O)CC(=O)C2=C1O (stereo not drawn)	nt	-2.0	-2.1	nt	nt	nt
O=S(=O)(c1ccc(Cl)cc1)N1Cc2ccc(Br)cc2-n2nncc2C1	nt	-2.1	0.4	nt	nt	nt
CC[C@H]1C2CC3[C@@H]4N(C)c5ccccc5[C@]45C[C@@H](C2C5O)N3[C@@H]1O (stereo partly drawn)	nt	0.4	nt	nt	nt	nt
CN1CC[C@@H]2CN[C@H](c3ccccc3)C[C@@H]21	nt	-9.7	-3.6	nt	nt	nt
CCn1c(O)c(C=Nc2ccc(S(N)(=O)=O)cc2)c(=O)n(CC)c1=S	14.2	-3.2	54.3*	-1.6	-0.6	nt	PG9 bind confirm=68.7*;PGV04 Ab binding=86.0*
c1ccc(-c2nc3ccccc3nc2-c2ccc(CN3CCC(n4nnc5ccccc54)CC3)cc2)cc1	nt	-3.7	-1.8	nt	nt	nt
Cc1cc(N2CCNC[C@H]2C)ccc1N1CC[C@H](O)C1	nt	-5.1	0.8	nt	nt	nt
COc1ccc(CCn2c(O)c(C=Nc3ccc(F)cc3)c(=O)[nH]c2=O)cc1OC	10.0	130.3*	-0.4	3.7	1.8	69.1*	RORg DNA counter=i
O=c1[nH]c(O)c(N=Nc2cc([N+](=O)[O-])ccc2O)c(=O)[nH]1	-26.0	19.8*	-23.4	-3.7	nt	7.2
Nc1ccccc1	nt	-5.0	nt	nt	nt	nt
Cn1cc(/C=C2\C(=O)NC(=O)N(c3ccccc3)C2=O)c2ccccc21	-0.9	-2.1	11.2*	-1.3	0.3	nt	PG9 bind confirm=7.0;PGV04 Ab binding=20.4*
N#Cc1ccccc1Cn1cc(C(=O)c2cccs2)c2ccccc21	13.3	25.0*	0.8	6.8	-4.5	10.4
CCOc1cc(C)cc2oc(=O)c3c(c12)CCCC3	2.0	27.1*	-1.4	-1.8	3.0	2.0
O=C(c1cccs1)c1cn(Cc2ccccc2Cl)c2ccccc12	2.7	7.6	-3.1	3.4	-1.8	nt
CN1C2CCC1C(C(=O)Oc1ccccc1)C(c1ccc(Cl)cc1)C2 (stereo not drawn)	nt	7.8	-1.3	nt	nt	nt
COc1cc2c(c3oc4cccc(O)c4c(=O)c13)[C@@H]1C=CO[C@@H]1O2	nt	5.6	nt	nt	nt	nt
COC(=O)C1=C(c2ccc(F)cc2F)C[C@@H]2CC[C@H]1N2C(=O)NCCCOC(C)C	1.5	19.4*	0.9	-0.7	0.5	-0.1
O=C(Cc1ccccc1)Oc1cccc(N2C(=O)CCC2=O)c1	-1.8	-5.0	0.1	-0.8	-0.7	nt
CC[C@@H](CO)NC(=O)[C@@H]1C=C2c3cccc4[nH]cc(c34)C[C@H]2N(C)C1	-21.8	-3.3	15.8*	-0.2	nt	nt	PG9 bind confirm=21.3*;PGV04 Ab binding=33.2*
CN1/C(=C\C=C2C(=O)NC(=O)NC2=O)C(C)(C)c2ccccc21	-18.5	19.7*	-2.9	-3.4	-0.4	-1.1
CCCOC(=O)COc1cc(C)cc2oc(=O)c3c(c12)CCC3	3.2	23.2	9.9*	4.8	4.7	nt	PG9 bind confirm=22.9*;PGV04 Ab binding=29.5*
SMILES	MC4R antagonist	Rev-erbA mod	PG9 Ab binder	MC4R ag barr	NTR1 ag	NR1D1 mod conf	others
CCC(CO)NC(=O)C1C=C2c3cccc4[nH]cc(c34)CC2N(C)C1 (stereo not drawn)	-19.6	-9.9	14.3*	-1.1	0.7	nt	PG9 bind confirm=11.6*;PGV04 Ab binding=15.1*
O=C(NCCN1CCC2(CC1)C(=O)NCN2c1ccccc1)c1ccc2ccccc2c1	nt	4.2	-1.6	nt	nt	nt
COC(=O)c1cccc(N=Cc2c(O)n(Cc3ccc(F)cc3)c(=O)[nH]c2=O)c1	15.3	615.7*	-2.5	-0.3	3.0	21.6*
CCCC(=O)N1c2ccc(Cl)cc2C(c2ccccc2)=NCC1C(=O)NC(C)(C)C (stereo not drawn)	nt	-5.6	nt	nt	nt	nt
COC(=O)c1ccc(COc2cc(C)cc3oc(=O)c4c(c23)CCCC4)o1	-14.1	4.7	0.0	1.2	4.5	nt
Nc1ccc(C2(c3ccc(N)cc3)c3ccccc3-c3ccccc32)cc1	-4.3	4.5	2.9	70.3*	18.5	nt	MC4R barr conf=44.9*;MOR-DOR barr ag=15.0
CCn1c(O)c(C=Nc2ccc(S(N)(=O)=O)cc2)c(=O)[nH]c1=S	-1.6	-4.8	25.3*	-1.6	0.0	nt	PG9 bind confirm=91.7*;PGV04 Ab binding=92.0*
CCCCCCCn1c(=O)c(C(=O)Nc2cnccn2)c(O)c2ccccc21	6.7	47.9*	-4.0	0.8	12.9	43.1*	RORg DNA counter=>40
O=C(NCCN1CCC2(CC1)C(=O)NCN2c1ccccc1)c1cccs1	nt	-4.5	0.2	nt	nt	nt
Cc1cc(OCC(=O)O)c2c3c(c(=O)oc2c1)CCCC3	-0.2	-0.3	-0.5	1.4	-2.0	nt
CC(C)(C)c1cc(OC(=O)Cc2ccccc2)ccc1O	2.6	-1.0	-0.5	10.4*	-0.7	nt	MC4R barr conf=6.3;MOR-DOR barr ag=13.6
NS(=O)(=O)c1ccc(N=Cc2c(O)n(C3CCCCC3)c(=O)n(C3CCCCC3)c2=O)cc1	2.3	5.4	-0.2	-0.3	15.9	nt
CCn1c(O)c(C=NCc2ccccc2)c(=O)[nH]c1=S	-3.9	4.0	10.8*	0.0	-1.7	nt	PG9 bind confirm=27.7*;PGV04 Ab binding=37.1*
O=C(O)c1ccc(N=Cc2c(O)n(Cc3ccc(F)cc3)c(=O)[nH]c2=O)cc1	5.1	-3.4	1.1	0.4	2.9	nt
O=C(/C=C/c1c[nH]c2ccccc12)c1c(O)n(CCc2ccccc2)c(=O)[nH]c1=O	13.3	38.8*	-0.4	-0.4	-1.3	2.8
CC[C@@H](CO)NC(=O)[C@@H]1C=C2c3cccc4c3c(cn4C)C[C@H]2N(C)C1	-9.6	4.5	-11.4	-0.9	-1.0	nt
